# Calls of active or inactive are those of the source. The rule behind the calls is not given here.
# Target: Prothrombin (Homo sapiens) (UniProt P00734)
# Test: Inhibition of human thrombin at 100 uM
# Settings: not given
row,Structure (SMILES),inhibition
1,COc1ccc2c(c1)C(CC(=O)N[C@H](C(=O)N[C@@H](CCc1ccccc1)C(=O)NCc1ccc(C)cc1)[C@@H](C)O)CC2=O (stereo partly drawn),Active
2,C[C@@H](O)[C@H](NC(=O)c1ccc(OCc2ccccc2)cc1)C(=O)N[C@@H](CCc1ccccc1)C(=O)NCc1ccccc1Cl,Active
3,Cc1ccc(CNC(=O)[C@H](CCc2ccccc2)NC(=O)[C@@H](NC(=O)C(=O)c2c[nH]c3ccccc23)[C@@H](C)O)cc1,Active

# Tested on: not listed separately
# Test: Cytotoxicity against human Calu6 cells assessed as cellular ATP level after 72 hrs by luminescence-based ATPlite assay
# Format: cell-based, Calu-6
# Settings: read-out: LC50
# Method in brief: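 Calu6 cells, 2000 per well, incubated with compound for 72 h. Viability read as cellular ATP by luminescence (ATPlite). Values are means of at least three independent experiments.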
row,Structure (SMILES),CC50 at 72 h [nM]
1,COc1ccc2c(c1)C(CC(=O)N[C@H](C(=O)N[C@@H](CCc1ccccc1)C(=O)NCc1ccc(C)cc1)[C@@H](C)O)CC2=O (stereo partly drawn),1200
2,C[C@@H](O)[C@H](NC(=O)c1ccc(OCc2ccccc2)cc1)C(=O)N[C@@H](CCc1ccccc1)C(=O)NCc1ccccc1Cl,290
3,Cc1ccc(CNC(=O)[C@H](CCc2ccccc2)NC(=O)[C@@H](NC(=O)C(=O)c2c[nH]c3ccccc23)[C@@H](C)O)cc1,136

# Species on record: Homo sapiens
# Test: Inhibition of human chymotrypsin at 100 uM
# Settings: not given
row,Structure (SMILES),inhibition
1,COc1ccc2c(c1)C(CC(=O)N[C@H](C(=O)N[C@@H](CCc1ccccc1)C(=O)NCc1ccc(C)cc1)[C@@H](C)O)CC2=O (stereo partly drawn),Active
2,C[C@@H](O)[C@H](NC(=O)c1ccc(OCc2ccccc2)cc1)C(=O)N[C@@H](CCc1ccccc1)C(=O)NCc1ccccc1Cl,Active
3,Cc1ccc(CNC(=O)[C@H](CCc2ccccc2)NC(=O)[C@@H](NC(=O)C(=O)c2c[nH]c3ccccc23)[C@@H](C)O)cc1,Active

# Tested on: not listed separately
# Test: Inhibition of chymotrypsin-like activity of human 20s proteasome beta-1 subunit in human erythrocyte assessed as hydrolysis of Ac-WLA-AMC fluorogenic substrate
# Settings: not given
row,Structure (SMILES),IC50 [nM]
1,COc1ccc2c(c1)C(CC(=O)N[C@H](C(=O)N[C@@H](CCc1ccccc1)C(=O)NCc1ccc(C)cc1)[C@@H](C)O)CC2=O (stereo partly drawn),> 20000
2,C[C@@H](O)[C@H](NC(=O)c1ccc(OCc2ccccc2)cc1)C(=O)N[C@@H](CCc1ccccc1)C(=O)NCc1ccccc1Cl,> 20000
3,Cc1ccc(CNC(=O)[C@H](CCc2ccccc2)NC(=O)[C@@H](NC(=O)C(=O)c2c[nH]c3ccccc23)[C@@H](C)O)cc1,> 20000

# Species on record: Homo sapiens
# Test: Inhibition of human elastase at 100 uM
# Settings: not given
row,Structure (SMILES),inhibition
1,COc1ccc2c(c1)C(CC(=O)N[C@H](C(=O)N[C@@H](CCc1ccccc1)C(=O)NCc1ccc(C)cc1)[C@@H](C)O)CC2=O (stereo partly drawn),Active
2,C[C@@H](O)[C@H](NC(=O)c1ccc(OCc2ccccc2)cc1)C(=O)N[C@@H](CCc1ccccc1)C(=O)NCc1ccccc1Cl,Active
3,Cc1ccc(CNC(=O)[C@H](CCc2ccccc2)NC(=O)[C@@H](NC(=O)C(=O)c2c[nH]c3ccccc23)[C@@H](C)O)cc1,Active

# Target: Cathepsin B (Homo sapiens) (UniProt P07858)
# Test: Inhibition of human cathepsin B at 100uM
# Settings: not given
row,Structure (SMILES),inhibition
1,COc1ccc2c(c1)C(CC(=O)N[C@H](C(=O)N[C@@H](CCc1ccccc1)C(=O)NCc1ccc(C)cc1)[C@@H](C)O)CC2=O (stereo partly drawn),Active
2,C[C@@H](O)[C@H](NC(=O)c1ccc(OCc2ccccc2)cc1)C(=O)N[C@@H](CCc1ccccc1)C(=O)NCc1ccccc1Cl,Active
3,Cc1ccc(CNC(=O)[C@H](CCc2ccccc2)NC(=O)[C@@H](NC(=O)C(=O)c2c[nH]c3ccccc23)[C@@H](C)O)cc1,Active

# Target: Trypsin (Homo sapiens) (UniProt P07477+P07478+P35030)
# Test: Inhibition of human trypsin at 100 uM
# Format: protein assay
# Settings: not given
row,Structure (SMILES),inhibition
1,COc1ccc2c(c1)C(CC(=O)N[C@H](C(=O)N[C@@H](CCc1ccccc1)C(=O)NCc1ccc(C)cc1)[C@@H](C)O)CC2=O (stereo partly drawn),Active
2,C[C@@H](O)[C@H](NC(=O)c1ccc(OCc2ccccc2)cc1)C(=O)N[C@@H](CCc1ccccc1)C(=O)NCc1ccccc1Cl,Active
3,Cc1ccc(CNC(=O)[C@H](CCc2ccccc2)NC(=O)[C@@H](NC(=O)C(=O)c2c[nH]c3ccccc23)[C@@H](C)O)cc1,Active

# Target: Tissue-type plasminogen activator (Homo sapiens) (UniProt P00750)
# Sequence (P00750 36-562 limits assumed): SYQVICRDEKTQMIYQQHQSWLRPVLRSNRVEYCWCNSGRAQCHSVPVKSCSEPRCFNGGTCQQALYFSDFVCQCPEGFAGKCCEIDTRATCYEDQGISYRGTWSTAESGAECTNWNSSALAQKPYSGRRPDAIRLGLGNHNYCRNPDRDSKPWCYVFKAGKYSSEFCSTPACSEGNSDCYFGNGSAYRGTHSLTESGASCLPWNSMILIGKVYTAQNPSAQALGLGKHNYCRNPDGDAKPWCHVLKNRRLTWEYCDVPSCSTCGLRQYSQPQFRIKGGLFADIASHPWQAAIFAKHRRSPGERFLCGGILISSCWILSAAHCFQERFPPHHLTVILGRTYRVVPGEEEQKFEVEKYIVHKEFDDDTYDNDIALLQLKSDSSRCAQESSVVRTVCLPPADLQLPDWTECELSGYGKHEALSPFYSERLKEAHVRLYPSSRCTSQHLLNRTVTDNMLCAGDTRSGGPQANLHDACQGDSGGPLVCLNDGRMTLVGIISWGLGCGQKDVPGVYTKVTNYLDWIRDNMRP
# Test: Inhibition of tissue plasminogen activator at 100 uM
# Settings: not given
row,Structure (SMILES),inhibition
1,COc1ccc2c(c1)C(CC(=O)N[C@H](C(=O)N[C@@H](CCc1ccccc1)C(=O)NCc1ccc(C)cc1)[C@@H](C)O)CC2=O (stereo partly drawn),Active
2,C[C@@H](O)[C@H](NC(=O)c1ccc(OCc2ccccc2)cc1)C(=O)N[C@@H](CCc1ccccc1)C(=O)NCc1ccccc1Cl,Active
3,Cc1ccc(CNC(=O)[C@H](CCc2ccccc2)NC(=O)[C@@H](NC(=O)C(=O)c2c[nH]c3ccccc23)[C@@H](C)O)cc1,Active

# Target: T1, Calpain-1 catalytic subunit (Homo sapiens) (UniProt P07384)
# T1 sequence (whole entry): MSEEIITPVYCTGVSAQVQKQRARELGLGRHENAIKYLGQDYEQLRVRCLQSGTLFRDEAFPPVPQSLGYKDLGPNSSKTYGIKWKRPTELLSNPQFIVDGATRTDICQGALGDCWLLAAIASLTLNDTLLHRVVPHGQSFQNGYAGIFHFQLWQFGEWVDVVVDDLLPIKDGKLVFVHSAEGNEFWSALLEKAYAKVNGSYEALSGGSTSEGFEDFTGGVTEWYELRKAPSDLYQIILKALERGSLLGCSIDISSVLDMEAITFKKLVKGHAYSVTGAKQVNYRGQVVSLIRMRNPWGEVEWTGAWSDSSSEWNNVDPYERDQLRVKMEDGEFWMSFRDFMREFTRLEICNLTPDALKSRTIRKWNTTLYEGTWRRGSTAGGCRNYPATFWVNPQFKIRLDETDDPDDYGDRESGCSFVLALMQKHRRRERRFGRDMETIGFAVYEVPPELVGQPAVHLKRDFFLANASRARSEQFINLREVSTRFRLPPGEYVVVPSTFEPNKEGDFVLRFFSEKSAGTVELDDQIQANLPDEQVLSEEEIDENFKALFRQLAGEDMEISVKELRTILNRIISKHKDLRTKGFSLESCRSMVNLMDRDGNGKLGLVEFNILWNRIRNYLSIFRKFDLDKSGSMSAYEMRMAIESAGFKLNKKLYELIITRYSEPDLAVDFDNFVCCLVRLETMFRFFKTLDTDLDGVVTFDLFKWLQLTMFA
# Test: Inhibition of human calpain 1 at 100 uM
# Settings: not given
row,Structure (SMILES),inhibition
1,COc1ccc2c(c1)C(CC(=O)N[C@H](C(=O)N[C@@H](CCc1ccccc1)C(=O)NCc1ccc(C)cc1)[C@@H](C)O)CC2=O (stereo partly drawn),Active
2,C[C@@H](O)[C@H](NC(=O)c1ccc(OCc2ccccc2)cc1)C(=O)N[C@@H](CCc1ccccc1)C(=O)NCc1ccccc1Cl,Active
3,Cc1ccc(CNC(=O)[C@H](CCc2ccccc2)NC(=O)[C@@H](NC(=O)C(=O)c2c[nH]c3ccccc23)[C@@H](C)O)cc1,Active

# Tested on: not listed separately
# Test: (§1) Inhibition of TNF-alpha-induced NF-kappaB activation in human HEK293 cells after 3 hrs by luciferase reporter gene assay
# Format: cell-based
# Settings: HEK293, 3 h
# Method in brief: (§2)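 NF-κB-luciferase reporter in HEK293 cells (10,000 per well). Cells were pre-incubated with compound for 1 h, then stimulated with 10 ng/ml TNF-α for 3 h with compound still present. IC50 and percentage inhibition were reported as means of at least three independent experiments.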
row,Structure (SMILES),IC50 [nM]
1,COc1ccc2c(c1)C(CC(=O)N[C@H](C(=O)N[C@@H](CCc1ccccc1)C(=O)NCc1ccc(C)cc1)[C@@H](C)O)CC2=O (stereo partly drawn),320
2,C[C@@H](O)[C@H](NC(=O)c1ccc(OCc2ccccc2)cc1)C(=O)N[C@@H](CCc1ccccc1)C(=O)NCc1ccccc1Cl,29
3,Cc1ccc(CNC(=O)[C@H](CCc2ccccc2)NC(=O)[C@@H](NC(=O)C(=O)c2c[nH]c3ccccc23)[C@@H](C)O)cc1,90

# Tested on: HEK293
# Test: as §1
# Format: cell-based
# Set-up: concentration or dose not given beside the values
# Settings: dose or concentration not given here
# Method in brief: as §2
row,Structure (SMILES),inhibition [%]
1,COc1ccc2c(c1)C(CC(=O)N[C@H](C(=O)N[C@@H](CCc1ccccc1)C(=O)NCc1ccc(C)cc1)[C@@H](C)O)CC2=O (stereo partly drawn),89
2,C[C@@H](O)[C@H](NC(=O)c1ccc(OCc2ccccc2)cc1)C(=O)N[C@@H](CCc1ccccc1)C(=O)NCc1ccccc1Cl,87
3,Cc1ccc(CNC(=O)[C@H](CCc2ccccc2)NC(=O)[C@@H](NC(=O)C(=O)c2c[nH]c3ccccc23)[C@@H](C)O)cc1,100

# Target: T2, Coagulation factor XII (Homo sapiens) (UniProt P00748)
# T2 sequence (whole entry): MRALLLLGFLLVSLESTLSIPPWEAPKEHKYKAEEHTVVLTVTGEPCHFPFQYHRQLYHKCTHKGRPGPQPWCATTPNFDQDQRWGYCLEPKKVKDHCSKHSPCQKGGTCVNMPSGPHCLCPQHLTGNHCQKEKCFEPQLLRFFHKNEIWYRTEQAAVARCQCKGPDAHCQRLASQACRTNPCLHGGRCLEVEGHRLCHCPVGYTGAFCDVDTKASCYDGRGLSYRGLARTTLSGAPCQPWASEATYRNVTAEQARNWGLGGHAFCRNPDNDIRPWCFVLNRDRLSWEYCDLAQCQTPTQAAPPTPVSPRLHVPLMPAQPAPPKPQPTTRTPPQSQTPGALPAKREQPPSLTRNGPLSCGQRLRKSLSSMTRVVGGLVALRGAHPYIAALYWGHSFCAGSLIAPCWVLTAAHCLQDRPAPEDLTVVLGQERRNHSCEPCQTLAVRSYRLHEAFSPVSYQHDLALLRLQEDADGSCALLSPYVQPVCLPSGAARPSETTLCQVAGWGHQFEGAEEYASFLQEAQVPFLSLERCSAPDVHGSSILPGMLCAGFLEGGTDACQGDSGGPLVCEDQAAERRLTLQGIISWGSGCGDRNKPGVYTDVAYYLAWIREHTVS
# Test: Inhibition of human coagulation factor beta 12a at 100 uM
# Settings: not given
row,Structure (SMILES),inhibition
1,COc1ccc2c(c1)C(CC(=O)N[C@H](C(=O)N[C@@H](CCc1ccccc1)C(=O)NCc1ccc(C)cc1)[C@@H](C)O)CC2=O (stereo partly drawn),Active
2,C[C@@H](O)[C@H](NC(=O)c1ccc(OCc2ccccc2)cc1)C(=O)N[C@@H](CCc1ccccc1)C(=O)NCc1ccccc1Cl,Active
3,Cc1ccc(CNC(=O)[C@H](CCc2ccccc2)NC(=O)[C@@H](NC(=O)C(=O)c2c[nH]c3ccccc23)[C@@H](C)O)cc1,Active

# Target: Plasminogen (Homo sapiens) (UniProt P00747)
# Sequence (P00747 97-580 limits assumed): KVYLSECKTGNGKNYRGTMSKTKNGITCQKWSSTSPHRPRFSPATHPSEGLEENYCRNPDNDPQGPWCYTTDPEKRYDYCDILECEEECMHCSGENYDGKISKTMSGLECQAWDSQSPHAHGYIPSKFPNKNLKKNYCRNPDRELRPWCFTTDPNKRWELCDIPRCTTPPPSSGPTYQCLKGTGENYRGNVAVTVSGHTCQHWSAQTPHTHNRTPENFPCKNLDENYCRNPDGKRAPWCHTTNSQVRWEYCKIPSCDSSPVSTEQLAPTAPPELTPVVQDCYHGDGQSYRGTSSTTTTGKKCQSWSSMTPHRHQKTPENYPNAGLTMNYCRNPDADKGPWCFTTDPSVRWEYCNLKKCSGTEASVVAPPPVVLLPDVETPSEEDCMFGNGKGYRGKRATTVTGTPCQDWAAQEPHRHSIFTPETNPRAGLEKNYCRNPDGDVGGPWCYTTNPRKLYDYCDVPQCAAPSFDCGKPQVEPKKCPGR
# Sequence (P00747 581-810 limits assumed): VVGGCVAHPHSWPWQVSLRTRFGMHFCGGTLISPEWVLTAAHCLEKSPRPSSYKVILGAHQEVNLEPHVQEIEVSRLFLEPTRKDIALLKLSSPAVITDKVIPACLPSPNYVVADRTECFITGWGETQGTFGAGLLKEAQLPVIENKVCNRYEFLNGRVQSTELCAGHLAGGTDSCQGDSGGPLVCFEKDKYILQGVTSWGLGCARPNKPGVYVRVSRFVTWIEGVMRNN
# Test: Inhibition of human plasmin at 100 uM
# Settings: not given
row,Structure (SMILES),inhibition
1,COc1ccc2c(c1)C(CC(=O)N[C@H](C(=O)N[C@@H](CCc1ccccc1)C(=O)NCc1ccc(C)cc1)[C@@H](C)O)CC2=O (stereo partly drawn),Active
2,C[C@@H](O)[C@H](NC(=O)c1ccc(OCc2ccccc2)cc1)C(=O)N[C@@H](CCc1ccccc1)C(=O)NCc1ccccc1Cl,Active
3,Cc1ccc(CNC(=O)[C@H](CCc2ccccc2)NC(=O)[C@@H](NC(=O)C(=O)c2c[nH]c3ccccc23)[C@@H](C)O)cc1,Active

# Target: Procathepsin L (Homo sapiens) (UniProt P07711)
# Sequence (P07711 114-333 limits assumed): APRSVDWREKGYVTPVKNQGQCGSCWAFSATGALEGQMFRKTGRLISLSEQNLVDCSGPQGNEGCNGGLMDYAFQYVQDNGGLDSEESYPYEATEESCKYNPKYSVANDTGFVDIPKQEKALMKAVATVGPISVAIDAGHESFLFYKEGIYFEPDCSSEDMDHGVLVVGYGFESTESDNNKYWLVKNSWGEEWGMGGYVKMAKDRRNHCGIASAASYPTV
# Test: Inhibition of human cathepsin L at 100uM
# Settings: not given
row,Structure (SMILES),inhibition
1,COc1ccc2c(c1)C(CC(=O)N[C@H](C(=O)N[C@@H](CCc1ccccc1)C(=O)NCc1ccc(C)cc1)[C@@H](C)O)CC2=O (stereo partly drawn),Active
2,C[C@@H](O)[C@H](NC(=O)c1ccc(OCc2ccccc2)cc1)C(=O)N[C@@H](CCc1ccccc1)C(=O)NCc1ccccc1Cl,Active
3,Cc1ccc(CNC(=O)[C@H](CCc2ccccc2)NC(=O)[C@@H](NC(=O)C(=O)c2c[nH]c3ccccc23)[C@@H](C)O)cc1,Active

# Tested on: not listed separately
# Test: Inhibition of chymotrypsin-like activity of human 20s proteasome beta2 subunit in human erythrocyte assessed as hydrolysis of Ac-WLA-AMC fluorogenic substrate
# Settings: not given
row,Structure (SMILES),IC50 [nM]
1,COc1ccc2c(c1)C(CC(=O)N[C@H](C(=O)N[C@@H](CCc1ccccc1)C(=O)NCc1ccc(C)cc1)[C@@H](C)O)CC2=O (stereo partly drawn),> 20000
2,C[C@@H](O)[C@H](NC(=O)c1ccc(OCc2ccccc2)cc1)C(=O)N[C@@H](CCc1ccccc1)C(=O)NCc1ccccc1Cl,> 20000
3,Cc1ccc(CNC(=O)[C@H](CCc2ccccc2)NC(=O)[C@@H](NC(=O)C(=O)c2c[nH]c3ccccc23)[C@@H](C)O)cc1,> 20000

# Tested on: not listed separately
# Test: Inhibition of chymotrypsin-like activity of human 20s proteasome beta5 subunit in human erythrocyte assessed as hydrolysis of Ac-WLA-AMC fluorogenic substrate
# Settings: not given
row,Structure (SMILES),IC50 [nM]
1,COc1ccc2c(c1)C(CC(=O)N[C@H](C(=O)N[C@@H](CCc1ccccc1)C(=O)NCc1ccc(C)cc1)[C@@H](C)O)CC2=O (stereo partly drawn),25
2,C[C@@H](O)[C@H](NC(=O)c1ccc(OCc2ccccc2)cc1)C(=O)N[C@@H](CCc1ccccc1)C(=O)NCc1ccccc1Cl,13
3,Cc1ccc(CNC(=O)[C@H](CCc2ccccc2)NC(=O)[C@@H](NC(=O)C(=O)c2c[nH]c3ccccc23)[C@@H](C)O)cc1,7.3

# From ChEMBL document CHEMBL1268915, “Optimization of a series of dipeptides with a P3 threonine residue as non-covalent inhibitors of the chymotrypsin-like activity of the human 20S proteasome” (Bioorg Med Chem Lett, 2010)
